Experimental data reported in ChEMBL document CHEMBL1122459, “4-(Diphenylmethyl)-1-[(imino)methyl]piperidines as gastric antisecretory agents” (J Med Chem, 1983).

Columns and labels:
Rattus norvegicus [1] = experiment: Antisecretory activity against acute gastric fistula(AGF) in rat when administered perorally; type: functional; conditions: Stomach, po
Outline: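 Female Sprague-Dawley rats, 120-160 g, fasted ≥18 h; drug or vehicle (0.5% methocel) po 1 h before surgery. Under ether, fundic fistula tube inserted; first 30-min sample discarded, then two 1-h collections. Volume measured, aliquot titrated to pH 7 with 0.01 N NaOH for total acid output. ED50 = dose for 50% inhibition vs controls, least-squares regression; ≥5 rats/group, ≥3 doses.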

[2] = biological target: Muscarinic acetylcholine receptor; experiment: Displacement of [3H]- quinuclidinyl benzilate from rat brain Muscarinic acetylcholine receptor
[3] = Ratio between gastric emptying(GE) and acute gastric fistula(AGF); type: functional, Stomach
Rattus norvegicus [4] = experiment: Anticholinergic activity against carbachol induced gastric emptying(GE) in rat when administered perorally; type: functional; conditions: Stomach, po
Outline: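 Ten 1-mm polystyrene beads placed in stomach by tube 30 min later; carbachol 80 mcg/kg sc at 1 h post-dose; killed 15 min after. Beads left in stomach counted. ED50 = dose giving 50% inhibition of emptying vs controls, by least-squares regression; ≥5 rats/group, ≥3 dose groups.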

Rattus norvegicus [5] = species on record: Rattus norvegicus; experiment: Relative potency against atropine; type: functional
Rattus norvegicus [6] = species on record: Rattus norvegicus; experiment: animal or person; conditions: Stomach, po
Rattus norvegicus [7] = experiment: Anticholinergic activity against carbachol-induced gastric emptying (GE) in rat when administered perorally; conditions: Stomach, po

Structure (SMILES) | I50 [2] | ED50 (Rattus norvegicus [1]) | Ratio [3] | ED50 (Rattus norvegicus [4]) | Relative Potency (Rattus norvegicus [5]) | ED50 (Rattus norvegicus [6]) | ED50 (Rattus norvegicus [7])
CCCCCCC/N=C/N1CCC(C(c2ccccc2)c2ccccc2)CC1.O=C(O)/C=C/C(=O)O | 3300 nM | 11.5 mg/kg | 2.9 | 33.4 mg/kg | 0.08 |  | 
CCCCCCCC/N=C/N1CCC(C(c2ccccc2)c2ccccc2)CC1.O=C(O)/C=C/C(=O)O | 8600 nM | 10.9 mg/kg | 16.15 | 176 mg/kg | 0.04 |  | 
CCCCCCCCC/N=C/N1CCC(C(c2ccccc2)c2ccccc2)CC1.O=C(O)/C=C/C(=O)O | > 10000 nM | 10.8 mg/kg | 3.74 | 40.4 mg/kg |  |  | 
CN1[C@@H]2CC[C@H]1C[C@@H](OC(=O)C(CO)c1ccccc1)C2 (stereo partly drawn) [ATROPINE] |  | 0.64 mg/kg |  | 0.35 mg/kg |  |  | 
CC(C)/N=C/N1CCC(C(c2ccccc2)c2ccccc2)CC1.O=C(O)/C=C/C(=O)O | 1600 nM | 8.6 mg/kg | 1.76 | 15.1 mg/kg | 0.15 |  | 
CCCCCC/N=C/N1CCC(C(c2ccccc2)c2ccccc2)CC1.O=C(O)/C=C/C(=O)O | 1900 nM | 8.34 mg/kg | 1.8 | 15 mg/kg | 0.13 |  | 
CCCCCCCCCC/N=C/N1CCC(C(c2ccccc2)c2ccccc2)CC1 | 3800 nM | 7.8 mg/kg | 5.52 | 43.1 mg/kg | 0.06 |  | 
CN/C(=N\CCSCc1nc[nH]c1C)NC#N [CIMETIDINE] |  |  |  |  |  | 7.6 mg/kg | 160 mg/kg

Now from value to compound, other results behind:

I50 [2] | Structure (SMILES) | ED50 (Rattus norvegicus [1]) | Ratio [3] | ED50 (Rattus norvegicus [4]) | Relative Potency (Rattus norvegicus [5]) | ED50 (Rattus norvegicus [6]) | ED50 (Rattus norvegicus [7])
1300 nM | C#CC/N=C/N1CCC(C(c2ccccc2)c2ccccc2)CC1.Cl | 5.4 mg/kg | 1.48 | 8 mg/kg | 0.19 |  | 
70 nM | CCC(=N)N1CCC(C(c2ccccc2)c2ccccc2)CC1 | 54.5 mg/kg | 0.37 | 20 mg/kg | 3.61 |  | 
3 nM | Cl.N=CN1CCC(C(c2ccccc2)c2ccccc2)CC1 | 0.34 mg/kg | 2.53 | 0.86 mg/kg | 81.7 |  | 
1600 nM | CCCC/N=C/N1CCC(C(c2ccccc2)c2ccccc2)CC1.O=C(O)/C=C/C(=O)O | 7.6 mg/kg | 1.36 | 10.3 mg/kg | 0.15 |  | 
490 nM | C=CC/N=C/N1CCC(C(c2ccccc2)c2ccccc2)CC1 | 10.4 mg/kg | 1.27 | 13.2 mg/kg | 0.51 |  | 
